ChEMBL document CHEMBL4145662, “Novel Nonsteroidal Progesterone Receptor (PR) Antagonists with a Phenanthridinone Skeleton” (ACS Med Chem Lett, 2018)
Activity calls are given as the source filed them. The calls are words filed in the database; no cut-off is given here.

Experiments:
Type in all cases: cell-based
[1] = target: T1, Glucocorticoid receptor (Homo sapiens, UniProt P04150); experiment: Antagonist activity at human CMX-GRalpha expressed in HEK293 cells assessed as reduction in dexamethasone-induced transactivation activity after 24 hrs by luciferase reporter gene assay
T1 sequence (P04150 whole entry): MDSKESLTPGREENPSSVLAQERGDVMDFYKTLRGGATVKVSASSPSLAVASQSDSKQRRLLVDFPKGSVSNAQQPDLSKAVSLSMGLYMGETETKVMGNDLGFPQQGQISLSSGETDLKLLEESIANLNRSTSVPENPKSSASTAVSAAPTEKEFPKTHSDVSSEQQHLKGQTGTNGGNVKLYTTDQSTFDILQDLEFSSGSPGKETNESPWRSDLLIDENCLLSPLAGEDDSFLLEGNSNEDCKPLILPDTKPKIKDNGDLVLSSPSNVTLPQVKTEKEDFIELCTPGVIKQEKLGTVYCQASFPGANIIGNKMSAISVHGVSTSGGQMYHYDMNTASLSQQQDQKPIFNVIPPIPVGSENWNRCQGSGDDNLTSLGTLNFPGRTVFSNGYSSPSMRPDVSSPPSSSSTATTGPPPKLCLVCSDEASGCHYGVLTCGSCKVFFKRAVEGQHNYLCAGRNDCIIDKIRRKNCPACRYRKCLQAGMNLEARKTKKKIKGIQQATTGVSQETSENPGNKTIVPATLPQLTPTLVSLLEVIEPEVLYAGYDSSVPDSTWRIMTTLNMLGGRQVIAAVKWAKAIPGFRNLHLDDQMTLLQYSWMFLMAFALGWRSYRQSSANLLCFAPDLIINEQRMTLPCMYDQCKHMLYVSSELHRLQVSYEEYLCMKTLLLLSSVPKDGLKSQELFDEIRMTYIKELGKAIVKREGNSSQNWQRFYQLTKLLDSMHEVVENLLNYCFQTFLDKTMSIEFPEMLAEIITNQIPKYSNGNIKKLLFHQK
Method in brief: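 GRα antagonism measured by reporter gene assay with dexamethasone (1 nM) as agonist.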

[2] = target: T2, Oxysterols receptor LXR-beta (Homo sapiens, UniProt P55055); experiment: Antagonist activity at human GAL4N-fused LXRbeta LBD expressed in HEK293 cells assessed as reduction in T0901317-induced transactivation activity after 24 hrs by luciferase reporter gene assay
T2 sequence (P55055 whole entry): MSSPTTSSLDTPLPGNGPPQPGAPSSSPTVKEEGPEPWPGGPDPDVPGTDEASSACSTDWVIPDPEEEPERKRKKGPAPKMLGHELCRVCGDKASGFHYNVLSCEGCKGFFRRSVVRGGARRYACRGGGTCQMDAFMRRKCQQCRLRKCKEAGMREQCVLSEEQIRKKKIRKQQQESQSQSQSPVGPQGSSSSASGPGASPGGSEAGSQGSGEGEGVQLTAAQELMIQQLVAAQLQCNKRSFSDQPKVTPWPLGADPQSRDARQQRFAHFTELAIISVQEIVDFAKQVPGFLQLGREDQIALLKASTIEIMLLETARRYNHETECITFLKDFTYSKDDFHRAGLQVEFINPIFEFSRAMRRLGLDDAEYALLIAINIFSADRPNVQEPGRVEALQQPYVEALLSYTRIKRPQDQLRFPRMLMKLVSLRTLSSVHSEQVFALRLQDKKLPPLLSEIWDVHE

[3] = target: T3, Nuclear receptor ROR-alpha (Homo sapiens) (UniProt P35398); experiment: Antagonist activity at human RORalpha1 expressed in HEK293 cells at 20 uM after 24 hrs by luciferase reporter gene assay
T3 sequence (whole entry): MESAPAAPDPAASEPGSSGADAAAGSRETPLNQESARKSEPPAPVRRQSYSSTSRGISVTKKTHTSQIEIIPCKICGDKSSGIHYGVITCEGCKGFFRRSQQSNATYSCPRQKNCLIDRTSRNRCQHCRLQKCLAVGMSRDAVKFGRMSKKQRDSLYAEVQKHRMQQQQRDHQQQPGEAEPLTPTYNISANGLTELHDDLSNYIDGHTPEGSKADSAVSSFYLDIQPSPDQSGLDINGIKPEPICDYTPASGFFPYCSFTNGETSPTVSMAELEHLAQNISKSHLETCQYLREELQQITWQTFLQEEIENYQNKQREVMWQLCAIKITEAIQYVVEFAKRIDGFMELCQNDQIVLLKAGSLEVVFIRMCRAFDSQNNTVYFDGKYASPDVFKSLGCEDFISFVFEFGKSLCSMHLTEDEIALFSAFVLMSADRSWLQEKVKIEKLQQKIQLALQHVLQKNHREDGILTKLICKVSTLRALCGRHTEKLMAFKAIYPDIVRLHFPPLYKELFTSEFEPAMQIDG
Method in brief: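 Inverse agonism at RORα, RORβ or RORγ measured by reporter gene assay.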

[4] = target: T4, Androgen receptor (Homo sapiens, UniProt P10275); experiment: Antagonist activity at human CMX-AR expressed in HEK293 cells assessed as reduction in dihydrotestosterone-induced transactivation activity after 24 hrs by luciferase reporter gene assay
T4 sequence (P10275 whole entry): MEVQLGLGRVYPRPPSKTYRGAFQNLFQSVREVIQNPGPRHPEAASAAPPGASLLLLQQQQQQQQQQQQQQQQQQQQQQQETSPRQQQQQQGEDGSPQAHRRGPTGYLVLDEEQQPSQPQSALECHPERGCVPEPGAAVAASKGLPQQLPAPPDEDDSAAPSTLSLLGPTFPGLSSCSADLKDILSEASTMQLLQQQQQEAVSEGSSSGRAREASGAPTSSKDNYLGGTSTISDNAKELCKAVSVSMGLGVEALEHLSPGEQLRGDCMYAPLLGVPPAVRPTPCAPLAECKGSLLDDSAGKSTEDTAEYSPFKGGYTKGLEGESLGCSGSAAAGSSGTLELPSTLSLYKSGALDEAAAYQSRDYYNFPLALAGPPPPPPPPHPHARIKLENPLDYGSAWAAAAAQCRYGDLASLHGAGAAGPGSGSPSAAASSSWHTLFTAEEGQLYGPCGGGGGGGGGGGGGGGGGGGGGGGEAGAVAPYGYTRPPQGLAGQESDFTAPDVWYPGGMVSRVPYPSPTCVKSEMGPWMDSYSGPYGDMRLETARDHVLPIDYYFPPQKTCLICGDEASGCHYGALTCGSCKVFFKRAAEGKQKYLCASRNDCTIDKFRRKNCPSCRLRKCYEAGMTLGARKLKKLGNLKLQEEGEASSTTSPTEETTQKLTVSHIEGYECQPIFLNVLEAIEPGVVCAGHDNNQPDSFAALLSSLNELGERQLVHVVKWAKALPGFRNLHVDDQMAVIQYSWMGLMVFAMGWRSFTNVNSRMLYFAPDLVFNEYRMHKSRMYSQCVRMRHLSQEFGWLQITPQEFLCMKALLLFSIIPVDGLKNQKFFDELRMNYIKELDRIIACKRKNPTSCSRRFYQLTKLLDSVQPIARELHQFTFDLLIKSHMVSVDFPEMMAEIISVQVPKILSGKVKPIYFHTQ
Method in brief: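 AR antagonism measured by reporter gene assay with dihydrotestosterone (0.3 nM) as agonist.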

IC50 [1] | IC50 [2] | Activity [3] | IC50 [4] | Structure (SMILES)
> 20 µM | > 20 µM | inactive |  | Cc1cc(C(O)(C(F)(F)F)C(F)(F)F)cc2c3ccc(F)cc3c(=O)n(C)c12
> 20 µM |  | inactive | 1.8 µM | Cc1cc(C(O)(C(F)(F)F)C(F)(F)F)cc2c1[nH]c(=O)c1cc(F)ccc12
> 20 µM | > 20 µM | inactive | > 20 µM | Cc1cc(C(O)(C(F)(F)F)C(F)(F)F)cc2c1[nH]c(=O)c1ccccc12
